CHOP inhibitor: inhibitors of CHOP promoter induction, primary screen, cell-based, unfolded protein response, luciferase reporter. CHO-K1 CHOP-promoter luciferase, tunicamycin-induced, 15-18 h. inhibition, % at 10 µM. 3.8% of 220,000 active;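 active = compounds that reduced the stress-induced luciferase reporter signal by more than about 70% of percent inhibition, limit read from the data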
GRIN3A LBD mod: binders of NR3A ligand-binding domain, primary screen, biophysical, differential scanning fluorimetry, uHTS; Glutamate receptor ionotropic, NMDA 3A (GRIN3A) ligand-binding domain; Tm shift relative to glycine control, % at 25 µM; NR3A LBD differential scanning fluorimetry, Tm shift; 0% = protein alone, 100% = glycine-bound protein; AID 1259313, 2017; 2.5% of 340,000 active;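 active = melting temperature shift of at least 10% of the positive control shift, at one fixed dose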
EBV gp42 block: Epstein-Barr virus gp42 inhibitors, primary screen, biochemical, uHTS, fluorescence polarization. Glycoprotein 42 (Epstein-Barr virus (strain AG876)), Q1HVG2. Fluorescence polarization binding assay, mP read-out. inhibition, % (tested at 21.74 µM). 0.42% of 220,000 active. AID 1085, 2008; in the data active = inhibition above about 50%
Target sequence (Q1HVG2 whole entry, looked up): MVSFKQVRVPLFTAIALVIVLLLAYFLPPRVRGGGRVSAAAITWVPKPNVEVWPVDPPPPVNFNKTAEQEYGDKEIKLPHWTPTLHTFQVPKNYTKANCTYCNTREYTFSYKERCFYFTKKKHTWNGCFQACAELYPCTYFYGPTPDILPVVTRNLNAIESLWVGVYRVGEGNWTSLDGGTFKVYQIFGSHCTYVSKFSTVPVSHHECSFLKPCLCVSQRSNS
MPTP block: mitochondrial permeability transition pore inhibitors, primary screen, biochemical, isolated mouse mitochondria, absorbance; Ca2+ swelling absorbance, 30 min; inhibition, % at 10 µM; 1.4% of 360,000 active;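 active = inhibition of 50% or more, scaled per plate between neutral and stimulator controls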
TbMetRS inhib: T. brucei MetRS inhibitors, primary screen, biochemical, luminescence. methionyl-tRNA synthetase (Trypanosoma brucei brucei). purified T. brucei MetRS, ATP depletion, Kinase-Glo luminescence. inhibition, % at 11.9 µM. 0.4% of 360,000 active. AID 624268, 2012;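 active = inhibition above a per-plate cutoff of the control wells' mean inhibition plus 3 SD, cut at about 5.5% in these data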
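Test system – parasite MetRS enzyme · Reagent – substrates ATP, L-methionine and bulk Escherichia coli tRNA · Doses – 11.9 µM compound single dose, 0.9% DMSO · Times – 15 min enzyme-compound preincubation, 2 h reaction, 10 min detection, 25 °C · Signal – Kinase-Glo luminescence, ATP depletion format · Controls – DMSO-only wells as low control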
WT yeast gro inh: growth inhibition of WT strain, primary screen, mitochondrial fusion inhibitor project, WT and mutant strains, chemical genetic | mitochondrial fusion phenotypic screen | inhibition, % at 10 µM | 2.1% of 190,000 active | AID 1362, 2008; in the data active = inhibition above about 58%; tested in S. cerevisiae
Numbers stand for hits; n = inactive; x = no result shown; ! = not confirmed by another sample. Hits are enriched below; roughly 6.4% of the tested compounds scored in any of these assays.

SMILES	CHOP inhibitor	GRIN3A LBD mod	EBV gp42 block	MPTP block	TbMetRS inhib	WT yeast gro inh
O=C(COC(=O)c1ccccc1C(=O)c1ccc(Cl)c([N+](=O)[O-])c1)NC1CCCCCC1	93	n	n	n	n	78
O=C(Nc1ccc(Br)cc1F)c1ccc2c(c1)OCCO2	x	n	x	n	n	x
CCC(C(=O)N1CCOCC1)n1nc(C)n2c(cc3cc(C)ccc32)c1=O (stereo not drawn)	x	11	x	n	n	x
O=C(NCCC1=CCCCC1)c1cccc2c1C(=O)N(C1CCCCC1)C2	84.8	n	n	n	n	n
Cn1cccc1Cc1nnc(SCC(=O)Nc2nc3ccccc3s2)n1CCc1ccccc1	94.9	n	n	n	n	n
Cc1nc2ccc(NC(=O)c3ccc(C)c(S(=O)(=O)N4CCOCC4)c3)cc2s1	x	13	x	n	n	x
O=C(O)Cc1ccc(NC(=O)C(c2ccccc2)c2ccccc2)cc1	n	n	n	n	n	n
Cn1c(O)c(/C=N/Nc2ccccc2)c(=O)n(C)c1=O	n	n	n	n	n	67
COc1ccc(CC(=O)OCC(=O)NCc2ccc(Cl)cc2)cc1	n	n	n	n	n	n
O=C(NNC(=S)NC(=O)c1cccs1)c1ccc(NC(=O)c2ccccc2)cc1	n	23	n	n	n	n
O=[N+]([O-])c1cccc(-c2nc(NCc3ccccc3)c3ccccc3n2)c1	n	339	n	n	n	n
COc1ccc(CNC(=O)CCCn2nc(C)c([N+](=O)[O-])c2C)cc1OC	n	n	n	n	n	n
N#CC(c1cccc(Cl)c1)c1ncc(C(F)(F)F)cc1Cl (stereo not drawn)	n	n	n	n	n	n
O=C(CN1CCN(c2ccccc2O)CC1)Nc1cc([N+](=O)[O-])ccc1Cl	83.1	n	n	n	n	n
Cc1cc2c(cc(C(=O)OC(C(=O)NC3CCCCC3)C(C)C)n2C)o1 (stereo not drawn)	x	n	x	n	n	x
COc1cc(S(=O)(=O)Nc2ccc(C)cc2)ccc1N=Cc1c(C)[nH]n(-c2ccccc2)c1=O	n	26	n	n	n	n
O=C1C(=O)N2C(=C1C(=O)N1CCCCCC1)c1ccccc1CC21CCCC1	n	n	n	n	n	x
CC(C)Oc1cccc(C(=O)Nc2ccc(Br)cc2F)c1	n	n	n	n	n	n
COc1cccc(N/C(C)=C/C(=O)c2ccc(Br)cc2)c1	n	n	n	n	n	65
COc1ccc2cc(OC)c(C(=O)N3CCOCC3)cc2c1	n	n	n	n	n	n
COc1cccc(NC(=O)NC2CC(=O)N(c3ccc4c(c3)OCCO4)C2)c1 (stereo not drawn)	x	n	x	n	n	x
CNC(=O)N(O)C1N(C)C(=O)N(CC(=O)OC)C1(C)C (stereo not drawn)	n	n	n	n	n	n
O=C1NC2=C(C(=O)CCC2)C(c2ccccc2Cl)N1 (stereo not drawn)	x	n	x	n	n	x
COc1ccc(N2C(=O)c3ccccc3NC2c2ccc(OC)c(CSc3ccccn3)c2)cc1 (stereo not drawn)	n	n	n	n	n	n
COc1cc(Cl)c(NS(=O)(=O)c2ccc(-c3ccc(=O)[nH]n3)o2)c(OC)c1	x	16	x	n	n	x
SMILES	CHOP inhibitor	GRIN3A LBD mod	EBV gp42 block	MPTP block	TbMetRS inhib	WT yeast gro inh
O=C(NCCc1ccccc1)c1ncn[nH]1	n	n	n	n	n	n
O=C1/C(=C/c2ccncc2)SC(=S)N1Cc1ccccc1	n	21.2	n	n	n	x
CC(C)CCn1c(=O)c2ccccc2c2ccccc2c1=O	78	n	n	n	n	59
Cc1ccc(S(=O)(=O)N[C@H](C(=O)OCC(=O)NC(=O)C2CCCCC2)C(C)C)cc1	x	23	x	n	n	x
CN1CCN(S(=O)(=O)c2cccc(C(=O)Nc3cccc([N+](=O)[O-])c3)c2)CC1	x	16.9	x	n	n	x
CCN(CC)Cc1c(C(=O)N/N=C/c2cccs2)nnn1-c1nonc1N	x	n	x	n	n	x
CN=c1scc(-c2ccc(F)cc2)n1/N=C/c1ccc(O)c(O)c1	72	n	n	n	n	n
CC1(C)C(=O)Nc2ccccc2N1C(=O)c1ccc([N+](=O)[O-])cc1	x	n	x	n	n	x
COc1cc(/C=c2\sc3nc(-c4ccncc4)nn3c2=O)ccc1OC(C)=O	107	x	n	x	x	n
CC1Cc2nc(SCC(=O)NCC3CCCO3)n(Cc3ccccc3)c(=O)c2S1 (stereo not drawn)	n	n	n	n	n	n
O=C(O)C1Nc2c(O)cc(Cl)c([N+](=O)[O-])c2C2C=CCC12 (stereo not drawn)	n	n	87.5	n	n	n
COc1cccc(-n2c(SCC(=O)NCc3ccco3)nnc2-c2c[nH]c3ccccc23)c1	n	n	n	n	n	n
CC(=O)NC(=S)Nc1ccccc1C(=O)NC1CCCCC1	n	n	n	n	n	n
CCOC(=O)C1=C(C)N=C2SCCC(=O)N2C1c1ccc(OC)cc1 (stereo not drawn)	n	x	n	x	x	n
COc1ccc(-c2cc(-c3cc(C)ccc3O)[nH]n2)cc1	n	14	n	n	n	n
CC(C)(C)CC(C)(C)NC(=O)CSCC(=O)Nc1ccc2ccccc2c1	n	n	n	n	n	68
O=C(OCc1nc2ccsc2c(=O)[nH]1)c1cc(Br)c(Br)s1	x	22.2	x	n	n	x
Cc1nn(C)c(C)c1CNC(=O)Nc1ccc(Cl)cc1	n	n	n	n	n	n
CCOc1ccccc1NC(=O)NC(=O)N(C)S(=O)(=O)c1ccc(C)cc1	n	n	n	n	n	62
CC1(c2nnc(-c3cccc(Cl)c3)o2)CC(c2cccc(Cl)c2)=NO1 (stereo not drawn)	x	n	x	n	n	x
C=CCOc1ccc(-c2nc3c(c(=O)[nH]c(=O)n3Cc3ccccc3)n2CCCOC)cc1	x	n	x	n	n	x
COC(=O)c1ccc(C2c3[nH]c4ccccc4c3C[C@H]3C(=O)N(C)CC(=O)N23)cc1 (stereo partly drawn)	x	n	x	n	n	x
COc1ccc(/C=C2\CCC(C3CCCC3)C2=O)cc1OC (stereo not drawn)	x	n	x	n	n	x
Cc1noc(/C=C/c2ccc(-c3ccccc3Cl)o2)c1[N+](=O)[O-]	n	n	129.8	n	n	n
Cc1noc(C)c1C(=O)N1CCN(S(=O)(=O)c2cccs2)CC1	x	n	x	n	n	x
O=S(=O)(c1ccc(Cl)c(NC(=S)N/N=C/c2ccc(O)cc2)c1)N1CCOCC1	n	n	n	n	n	n
CCOC(=O)c1cnc(-c2ccccc2)nc1C(F)(F)F	n	n	n	n	n	n
CC(=O)N1N=C(c2ccc(Br)cc2)CC1c1ccc(Br)cc1 (stereo not drawn)	x	x	x	n	n	x
O=C(Nc1ccc(NC(=O)c2cccs2)c(Cl)c1)c1cccs1	x	13	x	n	n	x

Assay outcomes as filed in PubChem BioAssay.
